Assay results as given in publication PMC3240942 (Molecular cell, 2011).
Where no end group is shown, it is not given here.

Experiments:
Sirt1 [1] = molecular target: T1, Sirt1 (Mus musculus, UniProt Q923E4); assay: Lineweaver-Burk kinetics of Sirt1; type: biochemical; details: Sirt1 substrate/cofactor, under our reaction conditions
T1 sequence (Q923E4 1-737): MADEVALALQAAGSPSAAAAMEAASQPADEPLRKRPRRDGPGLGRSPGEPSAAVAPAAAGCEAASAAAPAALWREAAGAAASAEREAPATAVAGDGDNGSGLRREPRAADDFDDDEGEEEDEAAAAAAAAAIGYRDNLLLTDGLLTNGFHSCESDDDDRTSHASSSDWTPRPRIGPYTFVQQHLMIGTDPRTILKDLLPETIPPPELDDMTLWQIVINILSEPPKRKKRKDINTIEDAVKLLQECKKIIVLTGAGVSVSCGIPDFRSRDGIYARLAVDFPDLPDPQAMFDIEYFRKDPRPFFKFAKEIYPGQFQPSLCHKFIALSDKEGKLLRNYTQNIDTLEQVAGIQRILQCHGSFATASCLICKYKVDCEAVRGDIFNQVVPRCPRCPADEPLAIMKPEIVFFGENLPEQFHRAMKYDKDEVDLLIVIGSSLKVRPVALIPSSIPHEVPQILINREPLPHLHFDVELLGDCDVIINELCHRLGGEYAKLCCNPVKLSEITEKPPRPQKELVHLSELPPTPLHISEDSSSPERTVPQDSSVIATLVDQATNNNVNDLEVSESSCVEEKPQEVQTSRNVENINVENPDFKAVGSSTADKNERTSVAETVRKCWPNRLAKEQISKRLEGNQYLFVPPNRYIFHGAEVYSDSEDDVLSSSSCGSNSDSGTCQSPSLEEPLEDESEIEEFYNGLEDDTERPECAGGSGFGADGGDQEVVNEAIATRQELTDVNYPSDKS
How it was run: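 His-Sirt1 (2 μg) was pre-incubated 5 min at room temperature in HEPES pH 7.0 buffer with mutant ESA peptide at 0, 60, 120 or 240 μM. Ac-K16 H4 fluorogenic dipeptide was varied at 500 μM NAD+, or NAD+ was varied at 100 μM substrate. Reactions ran 25 min at 37 °C and were stopped with nicotinamide developer; ex 355/em 460 nm, no-NAD+ blank subtracted. Triplicates. Kis/Kii came from a double-reciprocal noncompetitive model fit, Km from the same analysis, kcat from a Michaelis–Menten fit.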

Sirt1 [2] = molecular target: T1, Sirt1; details: 2007, cited from earlier work; for reported Sirt1 activation: ref Howitz et al., 2003, Milne et al.
Ac-H4 peptide = assay: Pull-down with streptavidin-immobilized Ac-H4 peptide; type: binding
How it was run: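 Biotinylated peptide (mutant ESA or acetyl-H4) was bound to streptavidin agarose for 1 h at room temperature, washed, and held in PBS/1% Triton X-100. Beads (30 μl) took 2 μg GST-fused or His-tagged protein for 2 h at room temperature. Beads were washed with PBS/1% Triton/200 mM NaCl and eluted in β-ME SDS buffer at 95 °C for 10 min. Blots ran on 4–12% SDS-PAGE; biotin-only beads were the control.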

[3] = molecular target: T2, Sirt1 deacetylase core (Core, a.a. 184-510) (mouse, UniProt Q923E4 184-510); assay: pull-down
T2 sequence (looked up): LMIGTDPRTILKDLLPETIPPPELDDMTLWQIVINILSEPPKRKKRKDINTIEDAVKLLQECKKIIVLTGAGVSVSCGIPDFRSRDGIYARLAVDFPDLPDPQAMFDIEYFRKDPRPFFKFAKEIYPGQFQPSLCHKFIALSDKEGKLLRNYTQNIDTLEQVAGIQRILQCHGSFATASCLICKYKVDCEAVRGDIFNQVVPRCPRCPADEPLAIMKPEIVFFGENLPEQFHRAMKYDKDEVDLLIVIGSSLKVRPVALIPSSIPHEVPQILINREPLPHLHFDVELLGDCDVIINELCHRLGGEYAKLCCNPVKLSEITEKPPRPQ

[4] = molecular target: T3, Sirt1 fragment F1b (the Sirtuin domain, a.a. 236-490) (mouse, UniProt Q923E4 236-490); assay: pull-down
T3 sequence (looked up): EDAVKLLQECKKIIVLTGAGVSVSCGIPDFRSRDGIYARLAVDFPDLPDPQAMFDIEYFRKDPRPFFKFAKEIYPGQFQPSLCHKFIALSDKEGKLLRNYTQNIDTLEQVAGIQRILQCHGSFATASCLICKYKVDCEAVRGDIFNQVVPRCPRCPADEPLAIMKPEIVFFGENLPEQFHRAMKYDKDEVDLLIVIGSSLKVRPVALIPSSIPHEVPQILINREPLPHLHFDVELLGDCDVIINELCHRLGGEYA

[5] = tested on: Lys 382 acetylated-p53 (Ac-p53); assay: Deacetylation of Lys 382 acetylated-p53 by recombinant WT/mutant Sirt1; type: biochemical, mouse Sirt1; details: recombinant Sirt1 2 μg, acetylated GST-p53 0.2 μg, 0.5 mM NAD+, pH 7.0, 37 °C; immunoblot
How it was run: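 Recombinant His-tagged WT or C-terminally truncated/point-mutant mouse Sirt1 (2 μg) incubated with acetylated GST-p53 (0.2 μg) and 0.5 mM NAD+ in 50 mM HEPES pH 7.0, 1 mM DTT, 10 mM MgCl2, 200 mM NaCl plus protease/phosphatase inhibitors. Reactions ran at 37 °C for indicated times and were stopped with SDS sample buffer. Read-out: immunoblot with acetyl-K382 p53 antibody; loading checked by Coomassie, Ponceau S or Western blot.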

GST-Ac-p53 = assay: Pull-down of Sirt1 / core fragments with GST-Ac-p53; type: binding; details: in vitro pull-down
How it was run: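 In vitro pull-downs with GST-Ac-p53 or GST alone as negative control. Recombinant Flag-tagged full-length or ΔESA (a.a. 631-655 deleted) Sirt1 pulled down with anti-Flag, bound GST-Ac-p53 detected by GST immunoblot, and Sirt1 shown by Coomassie. Alternatively, core (a.a. 184-510) or Core-ESA with GST-Ac-p53 (2 μg each) in GST pull-down, bound core detected by Sirt1 immunoblot.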

Flag-p65 (NF-κB) = assay: Co-immunoprecipitation of Sirt1 with Flag-p65 in Hela cells; type: cell-based; details: V5-tagged Sirt1
How it was run: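 Transient co-transfection of HeLa cells with Flag-NF-κB p65 plus V5-tagged full-length or ΔESA Sirt1. p65 was pulled down with anti-Flag, and bound Sirt1 was detected by anti-V5 immunoblot alongside input levels.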

NC(=O)c1ccc[n+]([C@@H]2O[C@H](COP(=O)([O-])OP(=O)(O)OC[C@H]3O[C@@H](n4cnc5c(N)ncnc54)[C@H](O)[C@@H]3O)[C@@H](O)[C@H]2O)c1 [NAD^+, reference compound]
Km (Sirt1 [1]): 203 µM

O=C(Nc1ccccc1-c1cn2c(CN3CCNCC3)csc2n1)c1cnc2ccccc2n1 [SRT1720, reference compound]
reported Sirt1 activation (Sirt1 [2]): reported to activate Sirt1

Oc1ccc(/C=C/c2cc(O)cc(O)c2)cc1 [resveratrol, reference compound]
reported Sirt1 activation (Sirt1 [2]): reported to activate Sirt1

GST-ESA: ESA fused to GST (QYLFVPPNRYIFHGAEVYSDSEDDV; also: fused to GST, end not given here)
binding to Ac-H4 peptide (Ac-H4 peptide): not to either GST-ESA or GST alone

QYLFVPPNRYIFHGAEVYSDSEDDV (peptide, UniProt Q923E4 631-655, looked up, also: biotin-tagged, position not given here) [ESA peptide (biotin-tagged peptide of the region essential for Sirt1 activity, a.a. 631-655)]
binding result [3]: binds | binding result [4]: binds

B1: Core-ESA: ESA region attached to the deacetylase core (protein)
chain: LMIGTDPRTILKDLLPETIPPPELDDMTLWQIVINILSEPPKRKKRKDINTIEDAVKLLQECKKIIVLTGAGVSVSCGIPDFRSRDGIYARLAVDFPDLPDPQAMFDIEYFRKDPRPFFKFAKEIYPGQFQPSLCHKFIALSDKEGKLLRNYTQNIDTLEQVAGIQRILQCHGSFATASCLICKYKVDCEAVRGDIFNQVVPRCPRCPADEPLAIMKPEIVFFGENLPEQFHRAMKYDKDEVDLLIVIGSSLKVRPVALIPSSIPHEVPQILINREPLPHLHFDVELLGDCDVIINELCHRLGGEYAKLCCNPVKLSEITEKPPRPQQYLFVPPNRYIFHGAEVYSDSEDDV
modifications: left off: His tag, end not stated, kept
deacetylase activity against Ac-p53 [5]: restored deacetylase activity | binding to GST-Ac-p53 (GST-Ac-p53): increases the deacetylase core-Ac-p53 interaction | binding to Ac-H4 peptide (Ac-H4 peptide): increases the deacetylase core-Ac-H4 interaction

B2: deacetylase core: a.a. 184-510 of Sirt1 (protein)
chain: LMIGTDPRTILKDLLPETIPPPELDDMTLWQIVINILSEPPKRKKRKDINTIEDAVKLLQECKKIIVLTGAGVSVSCGIPDFRSRDGIYARLAVDFPDLPDPQAMFDIEYFRKDPRPFFKFAKEIYPGQFQPSLCHKFIALSDKEGKLLRNYTQNIDTLEQVAGIQRILQCHGSFATASCLICKYKVDCEAVRGDIFNQVVPRCPRCPADEPLAIMKPEIVFFGENLPEQFHRAMKYDKDEVDLLIVIGSSLKVRPVALIPSSIPHEVPQILINREPLPHLHFDVELLGDCDVIINELCHRLGGEYAKLCCNPVKLSEITEKPPRPQ
modifications: left off: His tag, end not stated, kept
deacetylase activity against Ac-p53 [5]: no catalytic activity

B3: WT Sirt1: wild-type full-length Sirt1 (protein)
chain: MADEVALALQAAGSPSAAAAMEAASQPADEPLRKRPRRDGPGLGRSPGEPSAAVAPAAAGCEAASAAAPAALWREAAGAAASAEREAPATAVAGDGDNGSGLRREPRAADDFDDDEGEEEDEAAAAAAAAAIGYRDNLLLTDGLLTNGFHSCESDDDDRTSHASSSDWTPRPRIGPYTFVQQHLMIGTDPRTILKDLLPETIPPPELDDMTLWQIVINILSEPPKRKKRKDINTIEDAVKLLQECKKIIVLTGAGVSVSCGIPDFRSRDGIYARLAVDFPDLPDPQAMFDIEYFRKDPRPFFKFAKEIYPGQFQPSLCHKFIALSDKEGKLLRNYTQNIDTLEQVAGIQRILQCHGSFATASCLICKYKVDCEAVRGDIFNQVVPRCPRCPADEPLAIMKPEIVFFGENLPEQFHRAMKYDKDEVDLLIVIGSSLKVRPVALIPSSIPHEVPQILINREPLPHLHFDVELLGDCDVIINELCHRLGGEYAKLCCNPVKLSEITEKPPRPQKELVHLSELPPTPLHISEDSSSPERTVPQDSSVIATLVDQATNNNVNDLEVSESSCVEEKPQEVQTSRNVENINVENPDFKAVGSSTADKNERTSVAETVRKCWPNRLAKEQISKRLEGNQYLFVPPNRYIFHGAEVYSDSEDDVLSSSSCGSNSDSGTCQSPSLEEPLEDESEIEEFYNGLEDDTERPECAGGSGFGADGGDQEVVNEAIATRQELTDVNYPSDKS
modifications: left off: His tag, end not stated, kept
co-immunoprecipitation with Flag-p65 (Flag-p65 (NF-κB)): readily co-immunoprecipitated with Flag-p65 | binding to Ac-H4 peptide (Ac-H4 peptide): Ac-H4 peptide bound to full-length Sirt1

B4: Core-GPDR: GPDR-mutated ESA region attached to the Core (protein)
chain: LMIGTDPRTILKDLLPETIPPPELDDMTLWQIVINILSEPPKRKKRKDINTIEDAVKLLQECKKIIVLTGAGVSVSCGIPDFRSRDGIYARLAVDFPDLPDPQAMFDIEYFRKDPRPFFKFAKEIYPGQFQPSLCHKFIALSDKEGKLLRNYTQNIDTLEQVAGIQRILQCHGSFATASCLICKYKVDCEAVRGDIFNQVVPRCPRCPADEPLAIMKPEIVFFGENLPEQFHRAMKYDKDEVDLLIVIGSSLKVRPVALIPSSIPHEVPQILINREPLPHLHFDVELLGDCDVIINELCHRLGGEYAKLCCNPVKLSEITEKPPRPQQYLFVPPNRYIFHPAEVYSRSEDDV
binding to Ac-H4 peptide (Ac-H4 peptide): interacted poorly with the Ac-H4 peptide

B5: AROS: Active Regulator of Sirt1 (protein, UniProt Q86WX3 1-136, looked up)
Active regulator of SIRT1: MSAALLRRGLELLAASEAPRDPPGQAKPRGAPVKRPRKTKAIQAQKLRNSAKGKVPKSALDEYRKRECRDHLRVNLKFLTRTRSTVAESVSQQILRQNRGRKACDRPVAKTKKKKAEGTVFTEEDFQKFQQEYFGS
effect on Sirt1 activity (Sirt1 [2]; binds to N-terminal domain of Sirt1, ref Kim et al.): activates its activity
